Assay results reported in ChEMBL document CHEMBL3393009 (J Med Chem, 2015).

Legend:
[1] = biological target: T1, Serine/threonine-protein kinase 3 (Homo sapiens, UniProt Q13188); assay: Inhibition of human recombinant MST2 using Ser/Thr peptide 7 substrate after 45 mins by Z-Lyte assay
T1 sequence (Q13188 whole entry): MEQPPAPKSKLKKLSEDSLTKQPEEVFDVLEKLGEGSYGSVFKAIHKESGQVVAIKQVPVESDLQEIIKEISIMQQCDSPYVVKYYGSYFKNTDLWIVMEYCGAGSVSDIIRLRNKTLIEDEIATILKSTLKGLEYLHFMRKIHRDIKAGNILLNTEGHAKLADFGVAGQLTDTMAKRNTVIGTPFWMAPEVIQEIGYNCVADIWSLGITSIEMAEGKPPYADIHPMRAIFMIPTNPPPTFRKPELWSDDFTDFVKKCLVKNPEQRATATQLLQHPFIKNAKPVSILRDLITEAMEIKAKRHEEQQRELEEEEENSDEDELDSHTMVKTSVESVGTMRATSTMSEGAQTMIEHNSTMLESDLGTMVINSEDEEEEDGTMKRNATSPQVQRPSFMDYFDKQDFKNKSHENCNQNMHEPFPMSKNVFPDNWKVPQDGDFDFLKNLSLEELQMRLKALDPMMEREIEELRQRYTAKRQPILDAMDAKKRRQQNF

[2] = Cmax in non-human primate at 5 mg/kg, po; type: ADME, organism-based; design: dose 5 mg/kg, route oral; details: monkey, in vivo
[3] = Half life in dog at 5 mg/kg, po; type: ADME, organism-based, Canis lupus familiaris; design: dose 5 mg/kg, route oral; details: in vivo
[4] = Clearance in human liver microsomes; type: ADME; details: read-out: CLH
Summary of the method: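 Human liver microsomal clearance.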

[5] = test system: Rattus norvegicus; assay: fAUC in Wistar Han rat at 20 mg/kg, po bid for 14 days; type: ADME, organism-based; design: dose 20 mg/kg, route oral; details: in vivo, 336 h
Summary of the method: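 Wistar Han rats dosed orally twice daily in 10% propylene glycol/20% PEG400/methylcellulose vehicle. Unbound plasma exposure measured on days 1 and 11.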

[6] = test system: Mus musculus; assay: Inhibition of LRRK2 […] mutant S1292 phosphorylation in BAC-transgenic mouse at 3 to 100 mg/kg, sc measured after 90 mins post dose; type: functional; details: dose mg/kg 3-100; route subcutaneous
Summary of the method: (§1)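 Mice given compound subcutaneously in 10% NMP/20% SBECD vehicle: four-month-old C57BL/6J (wild type) or seven-month-old LRRK2 BAC-Tg G2019S. Tissues collected 90 min after dose. pS935, and pS1292 (custom antibody) in transgenic brain, read by Western blot of brain/kidney lysates against vehicle controls. Mean ± SEM.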

[7] = Cmax in dog at 5 mg/kg, po; type: ADME, organism-based, Canis lupus familiaris; design: dose 5 mg/kg, route oral; details: in vivo
[8] = AUC in non-human primate at 5 mg/kg, po; type: ADME, organism-based; design: dose 5 mg/kg, route oral; details: monkey, plasma
[9] = biological target: Leucine-rich repeat serine/threonine-protein kinase 2 (Homo sapiens, UniProt Q5S007); assay: Inhibition of LRRK2 in human PBMCs by ActivX KiNativ method
[10] = Volume of distribution at steady state in non-human primate at 5 mg/kg, po; type: ADME, organism-based; design: dose 5 mg/kg, route oral; details: monkey, in vivo
[11] = test system: Rattus norvegicus; assay: Toxicity in Wistar Han rat assessed as changes in RBC parameters at 6 to 60 mg/kg, po bid for 14 days; type: organism-based; design: dose 6-60 mg/kg, route oral; details: in vivo, 336 h
Summary of the method: (§2)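 Wistar Han rats (200–300 g, 8–11 weeks) dosed by oral gavage twice daily for 14 days. Vehicle: 10% propylene glycol/20% PEG400/70% methylcellulose solution. RBC parameters, electrolytes, food consumption, body weight, clinical chemistry and urinary biomarkers recorded.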

[12] = test system: Rattus norvegicus; assay: Toxicity in Wistar Han rat assessed as changes in clinical chemistry parameters at 6 to 60 mg/kg, po bid for 14 days; type: organism-based; design: dose 6-60 mg/kg, route oral; details: in vivo, 336 h; summary of the method: as §2
[13] = test system: Mus musculus; assay: Inhibition of LRRK2 […] mutant […] phosphorylation in BAC-transgenic mouse at 3 to 100 mg/kg, sc measured after 90 mins post dose; type: functional; details: dose mg/kg 3-100; route subcutaneous; summary of the method: as §1
[14] = test system: Rattus norvegicus; assay: fCmax in Wistar Han rat at 6 mg/kg, po bid for 14 days; type: ADME, organism-based; design: dose 6 mg/kg, route oral; details: in vivo, 336 h
[15] = biological target: Serine/threonine-protein kinase 26 (Homo sapiens, UniProt Q9P289); assay: Inhibition of human recombinant MST4 using Ser/Thr peptide 7 substrate after 60 mins by Z-Lyte assay
Summary of the method: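 Z-Lyte FRET assay, final 2 μM Ser/Thr peptide 7, 75 μM ATP, 18 nM kinase. Buffer 50 mM HEPES (pH 7.0 for MST2, 7.5 for MST4), 10 mM MgCl2, 1 mM EGTA, 0.01% Brij-35. Stopped at 45 min (MST2) or 60 min (MST4). Excitation 400 nm, emission 445/520 ratio converted to percent phosphorylation for IC50.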

[16] = AUC in dog at 5 mg/kg, po; type: ADME, organism-based, Canis lupus familiaris; design: dose 5 mg/kg, route oral; details: plasma
[17] = test system: Rattus norvegicus; assay: fCmax in Wistar Han rat at 60 mg/kg, po bid for 14 days; type: ADME, organism-based; design: dose 60 mg/kg, route oral; details: in vivo, 336 h
[18] = Cytotoxicity against human THLE cells by in-vitro ATP depletion assay; type: cell-based
[19] = test system: Rattus norvegicus; assay: Toxicity in Wistar Han rat assessed as changes in electrolytes levels at 6 to 60 mg/kg, po bid for 14 days; type: organism-based; design: dose 6-60 mg/kg, route oral; details: in vivo, 336 h; summary of the method: as §2

Serine/threonine-protein kinase 26, sequence (Q9P289 whole entry): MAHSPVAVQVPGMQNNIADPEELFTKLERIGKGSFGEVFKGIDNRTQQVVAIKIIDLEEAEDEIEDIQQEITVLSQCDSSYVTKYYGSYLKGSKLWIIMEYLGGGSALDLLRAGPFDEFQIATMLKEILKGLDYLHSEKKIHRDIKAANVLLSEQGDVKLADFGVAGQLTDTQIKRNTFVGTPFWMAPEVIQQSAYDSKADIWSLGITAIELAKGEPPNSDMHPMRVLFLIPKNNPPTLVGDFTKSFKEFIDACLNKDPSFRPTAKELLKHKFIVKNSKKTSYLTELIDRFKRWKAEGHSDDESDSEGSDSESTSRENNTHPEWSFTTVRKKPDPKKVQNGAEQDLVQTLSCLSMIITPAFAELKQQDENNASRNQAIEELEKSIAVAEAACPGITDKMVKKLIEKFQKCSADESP
Leucine-rich repeat serine/threonine-protein kinase 2, sequence (Q5S007 whole entry): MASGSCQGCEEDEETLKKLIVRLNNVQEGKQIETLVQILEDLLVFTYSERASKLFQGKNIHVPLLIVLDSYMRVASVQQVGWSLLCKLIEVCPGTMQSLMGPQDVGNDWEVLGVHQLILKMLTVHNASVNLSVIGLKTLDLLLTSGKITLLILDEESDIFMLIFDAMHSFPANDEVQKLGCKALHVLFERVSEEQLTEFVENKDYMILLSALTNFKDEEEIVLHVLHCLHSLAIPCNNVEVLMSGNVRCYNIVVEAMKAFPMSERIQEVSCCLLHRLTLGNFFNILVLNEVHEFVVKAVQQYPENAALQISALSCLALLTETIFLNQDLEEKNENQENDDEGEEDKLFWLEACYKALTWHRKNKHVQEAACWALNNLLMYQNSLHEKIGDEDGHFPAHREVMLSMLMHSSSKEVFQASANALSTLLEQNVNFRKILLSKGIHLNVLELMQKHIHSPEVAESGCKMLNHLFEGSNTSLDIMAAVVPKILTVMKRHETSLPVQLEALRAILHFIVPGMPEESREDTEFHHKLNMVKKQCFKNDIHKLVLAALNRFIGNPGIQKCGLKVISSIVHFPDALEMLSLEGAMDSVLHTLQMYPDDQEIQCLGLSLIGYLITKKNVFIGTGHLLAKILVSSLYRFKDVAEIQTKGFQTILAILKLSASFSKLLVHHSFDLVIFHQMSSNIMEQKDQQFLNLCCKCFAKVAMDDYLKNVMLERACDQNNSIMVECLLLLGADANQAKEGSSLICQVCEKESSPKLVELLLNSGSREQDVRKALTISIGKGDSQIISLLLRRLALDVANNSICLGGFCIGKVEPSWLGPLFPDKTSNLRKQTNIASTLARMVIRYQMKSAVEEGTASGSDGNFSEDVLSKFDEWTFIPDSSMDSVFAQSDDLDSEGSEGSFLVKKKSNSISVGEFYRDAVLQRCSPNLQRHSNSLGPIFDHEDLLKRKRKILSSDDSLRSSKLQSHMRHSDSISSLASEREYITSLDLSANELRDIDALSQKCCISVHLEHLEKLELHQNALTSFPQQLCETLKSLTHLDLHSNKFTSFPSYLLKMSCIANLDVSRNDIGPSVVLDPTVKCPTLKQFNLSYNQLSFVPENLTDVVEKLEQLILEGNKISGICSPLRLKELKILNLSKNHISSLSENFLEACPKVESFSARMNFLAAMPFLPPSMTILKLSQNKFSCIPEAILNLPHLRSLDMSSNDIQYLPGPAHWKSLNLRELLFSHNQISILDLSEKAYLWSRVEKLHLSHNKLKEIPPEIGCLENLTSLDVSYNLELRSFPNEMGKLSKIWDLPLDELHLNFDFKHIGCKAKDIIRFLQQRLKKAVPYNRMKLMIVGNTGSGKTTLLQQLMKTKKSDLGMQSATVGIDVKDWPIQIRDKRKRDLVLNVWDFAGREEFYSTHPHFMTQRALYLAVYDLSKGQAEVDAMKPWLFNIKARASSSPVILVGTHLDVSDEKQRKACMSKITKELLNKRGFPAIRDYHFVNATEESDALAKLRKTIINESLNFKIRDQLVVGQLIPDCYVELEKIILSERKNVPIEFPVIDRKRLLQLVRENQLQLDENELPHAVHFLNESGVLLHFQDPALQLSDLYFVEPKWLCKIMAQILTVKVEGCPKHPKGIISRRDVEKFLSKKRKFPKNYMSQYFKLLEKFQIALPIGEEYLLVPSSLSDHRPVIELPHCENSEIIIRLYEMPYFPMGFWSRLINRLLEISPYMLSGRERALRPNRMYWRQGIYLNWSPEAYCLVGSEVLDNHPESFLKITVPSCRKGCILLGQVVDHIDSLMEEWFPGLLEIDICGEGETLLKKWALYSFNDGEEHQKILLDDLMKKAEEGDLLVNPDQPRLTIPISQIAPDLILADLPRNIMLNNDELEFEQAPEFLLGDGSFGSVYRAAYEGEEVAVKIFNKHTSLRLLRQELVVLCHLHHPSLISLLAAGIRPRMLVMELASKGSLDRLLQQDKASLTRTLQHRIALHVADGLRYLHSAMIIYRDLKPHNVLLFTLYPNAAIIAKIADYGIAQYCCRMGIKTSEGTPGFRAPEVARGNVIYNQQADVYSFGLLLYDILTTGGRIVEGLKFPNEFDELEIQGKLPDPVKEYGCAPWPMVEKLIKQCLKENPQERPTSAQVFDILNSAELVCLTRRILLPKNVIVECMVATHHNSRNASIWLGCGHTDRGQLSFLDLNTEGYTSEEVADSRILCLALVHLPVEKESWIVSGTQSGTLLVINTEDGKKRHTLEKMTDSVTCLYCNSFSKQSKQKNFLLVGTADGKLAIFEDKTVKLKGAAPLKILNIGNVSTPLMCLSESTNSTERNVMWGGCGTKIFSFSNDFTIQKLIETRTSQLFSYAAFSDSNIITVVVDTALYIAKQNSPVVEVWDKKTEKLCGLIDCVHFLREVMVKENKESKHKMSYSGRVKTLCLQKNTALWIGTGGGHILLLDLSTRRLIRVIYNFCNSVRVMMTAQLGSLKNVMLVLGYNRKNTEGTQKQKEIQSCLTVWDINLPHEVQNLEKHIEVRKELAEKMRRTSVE

SMILES: N#Cc1cccc(-c2c[nH]c3ncnc(N4CCOCC4)c23)c1
- IC50 [1]: 22 nM
- Cmax [2]: 25 ng/mL
- half-life [3]: 46.8 min
- CLint scaled [4]: 36 mL/min/kg
- fAUC [5]: 4.14 µM·h
- fIC50 [6]: 21 nM
- Cmax [7]: 15 ng/mL
- AUC [8]: 78 ng·h/mL
- IC50 [9]: 15 nM
- Vdss [10]: 1.06 L/kg
- Activity [11]: Non-toxic
- Activity [12]: Non-toxic
- fIC50 [13]: 103 nM
- fCmax [14]: 86 nM
- IC50 [15]: 178 nM
- AUC [16]: 10 ng·h/mL
- fCmax [17]: 1050 nM
- IC50 [18]: > 223000 nM
- Activity [19]: Non-toxic
